Test results taken from ChEMBL document CHEMBL2062373, “Discovery of pyrroloaminopyrazoles as novel PAK inhibitors” (J Med Chem, 2012).

Key:
[1] = target: T1, Mitogen-activated protein kinase 1 (Homo sapiens, UniProt P28482); assay: Inhibition of Erk2 at 1000 nM
[2] = target: Serine/threonine-protein kinase PAK 4 (Homo sapiens, UniProt O96013); assay: Inhibition of PAK4-mediated GEF-H1 phosphorylation at Ser810 by cell based assay; conditions: read-out: EC50
[3] = Clearance in rat at 5 mg/kg, iv and 10 mg/kg, po; format: ADME, organism-based; conditions: in vivo
[4] = Half life in rat at 5 mg/kg, iv and 10 mg/kg, po; format: ADME, organism-based; conditions: in vivo
Mus musculus [5] = assay: Free dug level in mouse xenografted with human M24 cells at 15 mg/kg, po BID for 15 days; format: ADME, organism-based; parameters: dose 15 mg/kg, route oral; conditions: in vivo, 360 h
Outline: (§1)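 The read-out is free drug exposure, reported as unbound average concentration (free Cave) in nM. It was obtained from mice dosed orally at the stated regimen, sid or bid, during the xenograft efficacy study.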

[6] = target: AMP-activated protein kinase, AMPK (Homo sapiens) (UniProt P54646+O43741+P54619+Q9UGJ0+Q9Y478+Q13131+Q9UGI9); assay: Inhibition of AMPK at 1000 nM; format: protein-complex assay
Homo sapiens [7] = organism: Homo sapiens; assay: Inhibition of PCTAIRE; conditions: concentration not given here
HCT-116 [8] = assay: Antitumor activity against human HCT116 cells xenografted in mouse assessed as tumor growth inhibition at 20 mg/kg, po BID for 15 days; format: functional; conditions: HCT-116, 360 h, read-out: TGI
Outline: (§2)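 HCT-116 colon carcinoma xenografts in mice. Compound given orally twice daily. Efficacy expressed as percent tumour growth inhibition (TGI).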

[9] = target: Mitogen-activated protein kinase 3 (Homo sapiens) (UniProt P27361); assay: Inhibition of ERK1; conditions: concentration not given here
[10] = Antitumor activity against human M24 cells xenografted in mouse assessed as tumor growth inhibition at 3.75 mg/kg, po BID for 15 days; format: functional; conditions: M24, 360 h, read-out: TGI
Homo sapiens [11] = organism: Homo sapiens; assay: Inhibition of PKA at 1000 nM
[12] = Antitumor activity against human M24 cells xenografted in mouse assessed as tumor growth inhibition at 15 mg/kg, po BID for 15 days; format: functional; conditions: M24, 360 h, read-out: TGI
HCT-116 [13] = assay: Antitumor activity against human HCT116 cells xenografted in mouse assessed as tumor growth inhibition at 12.5 mg/kg, po BID for 15 days; format: functional; conditions: HCT-116, 360 h, read-out: TGI; outline: as §2
[14] = Half life in dog; format: ADME, organism-based, Canis lupus familiaris; conditions: in vivo
[15] = Efflux ratio of permeability from basolateral to apical side over apical to basolateral side in human Caco2 cells; format: ADME, cell-based; conditions: Caco-2
Mus musculus [16] = assay: Free dug level in mouse xenografted with human M24 cells at 3.75 mg/kg, po BID for 15 days; format: ADME, organism-based; parameters: dose 3.75 mg/kg, route oral; conditions: in vivo, 360 h
[17] = Octanol/buffer partition coefficient, log D of the compound at pH 7.4; format: physicochemical
[18] = target: Serine/threonine-protein kinase MARK1 (Homo sapiens, UniProt Q9P0L2); assay: Inhibition of MARK1
[19] = target: T2, Serine/threonine-protein kinase D3 (Homo sapiens) (UniProt O94806); assay: Inhibition of PKD3; conditions: concentration not given here
T2 sequence (whole entry): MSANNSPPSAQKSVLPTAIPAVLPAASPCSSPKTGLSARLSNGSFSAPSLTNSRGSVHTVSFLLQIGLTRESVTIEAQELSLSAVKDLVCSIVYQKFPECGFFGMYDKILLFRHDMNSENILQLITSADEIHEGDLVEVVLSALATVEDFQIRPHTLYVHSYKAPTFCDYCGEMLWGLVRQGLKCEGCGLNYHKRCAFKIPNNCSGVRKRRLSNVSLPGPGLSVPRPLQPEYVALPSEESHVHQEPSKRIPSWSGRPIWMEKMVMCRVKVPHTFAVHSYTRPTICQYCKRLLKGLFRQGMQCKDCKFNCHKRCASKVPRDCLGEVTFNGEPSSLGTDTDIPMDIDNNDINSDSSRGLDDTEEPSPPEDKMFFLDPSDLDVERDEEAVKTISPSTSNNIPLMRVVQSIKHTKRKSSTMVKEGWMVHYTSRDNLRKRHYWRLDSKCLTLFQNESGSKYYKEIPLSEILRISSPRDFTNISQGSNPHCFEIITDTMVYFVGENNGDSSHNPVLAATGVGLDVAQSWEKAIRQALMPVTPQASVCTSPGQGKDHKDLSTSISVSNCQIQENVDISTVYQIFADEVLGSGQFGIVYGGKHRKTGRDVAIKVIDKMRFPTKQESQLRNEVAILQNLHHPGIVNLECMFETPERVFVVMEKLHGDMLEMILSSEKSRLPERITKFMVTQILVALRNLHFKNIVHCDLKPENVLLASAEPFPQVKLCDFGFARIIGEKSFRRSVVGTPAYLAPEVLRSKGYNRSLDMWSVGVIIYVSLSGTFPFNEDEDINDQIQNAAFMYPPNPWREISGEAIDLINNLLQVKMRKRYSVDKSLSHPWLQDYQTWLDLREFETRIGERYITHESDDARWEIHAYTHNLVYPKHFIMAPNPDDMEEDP

[20] = Volume of distribution at steady state in rat at 5 mg/kg, iv and 10 mg/kg, po; format: ADME, organism-based; conditions: in vivo, read-out: Vdss
[21] = Oral bioavailability in dog; format: ADME, organism-based, Canis lupus familiaris; conditions: in vivo
[22] = Metabolic stability in human liver microsomes assessed as extraction ratio; format: ADME, Microsome; conditions: read-out: ERH
[23] = target: Cyclin-dependent kinase 2 (Homo sapiens, UniProt P24941)
[24] = Oral bioavailability in rat at 10 mg/kg; format: ADME, organism-based; conditions: in vivo
[25] = Clearance in dog; format: ADME, organism-based, Canis lupus familiaris; conditions: in vivo
[26] = target: T3, Glycogen synthase kinase-3 beta (Homo sapiens, UniProt P49841)
Target sequence in this assay (P49841 whole entry): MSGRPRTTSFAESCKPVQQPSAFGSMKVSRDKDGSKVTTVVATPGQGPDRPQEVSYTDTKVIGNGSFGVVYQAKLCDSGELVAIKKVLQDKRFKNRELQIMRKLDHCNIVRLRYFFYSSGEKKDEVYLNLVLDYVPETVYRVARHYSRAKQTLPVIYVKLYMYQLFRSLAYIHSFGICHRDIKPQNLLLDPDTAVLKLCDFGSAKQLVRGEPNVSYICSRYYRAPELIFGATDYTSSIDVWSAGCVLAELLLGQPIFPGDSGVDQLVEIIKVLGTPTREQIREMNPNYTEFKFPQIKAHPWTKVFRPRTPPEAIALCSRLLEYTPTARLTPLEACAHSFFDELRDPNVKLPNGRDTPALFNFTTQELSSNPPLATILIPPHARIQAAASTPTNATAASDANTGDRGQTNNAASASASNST

[27] = target: T1, Mitogen-activated protein kinase 1; assay: Inhibition of Erk2
Homo sapiens [28] = organism: Homo sapiens; assay: Inhibition of RSK at 1000 nM
Mus musculus [29] = assay: Free dug level in mouse xenografted with human M24 cells at 7.5 mg/kg, po BID for 15 days; format: ADME, organism-based; parameters: dose 7.5 mg/kg, route oral; conditions: in vivo, 360 h; outline: as §1
[30] = Antitumor activity against human M24 cells xenografted in mouse assessed as tumor growth inhibition at 7.5 mg/kg, po BID for 15 days; format: functional; conditions: M24, 360 h, read-out: TGI
[31] = target: T3, Glycogen synthase kinase-3 beta; assay: Inhibition of GSK3beta at 1000 nM
Target sequence in this assay (P49841 whole entry, looked up): as the sequence (P49841 whole entry) above

T1 sequence (P28482 whole entry): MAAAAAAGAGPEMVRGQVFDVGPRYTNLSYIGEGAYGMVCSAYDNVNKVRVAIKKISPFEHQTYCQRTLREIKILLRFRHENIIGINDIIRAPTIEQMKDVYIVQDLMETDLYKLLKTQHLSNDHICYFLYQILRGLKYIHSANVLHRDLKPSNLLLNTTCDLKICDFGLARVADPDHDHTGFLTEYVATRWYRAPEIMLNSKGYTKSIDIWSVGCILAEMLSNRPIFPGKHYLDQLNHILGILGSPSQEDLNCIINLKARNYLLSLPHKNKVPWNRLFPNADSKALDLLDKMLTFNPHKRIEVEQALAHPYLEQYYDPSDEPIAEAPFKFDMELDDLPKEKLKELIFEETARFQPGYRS
Sequence of Serine/threonine-protein kinase PAK 4 (O96013 whole entry): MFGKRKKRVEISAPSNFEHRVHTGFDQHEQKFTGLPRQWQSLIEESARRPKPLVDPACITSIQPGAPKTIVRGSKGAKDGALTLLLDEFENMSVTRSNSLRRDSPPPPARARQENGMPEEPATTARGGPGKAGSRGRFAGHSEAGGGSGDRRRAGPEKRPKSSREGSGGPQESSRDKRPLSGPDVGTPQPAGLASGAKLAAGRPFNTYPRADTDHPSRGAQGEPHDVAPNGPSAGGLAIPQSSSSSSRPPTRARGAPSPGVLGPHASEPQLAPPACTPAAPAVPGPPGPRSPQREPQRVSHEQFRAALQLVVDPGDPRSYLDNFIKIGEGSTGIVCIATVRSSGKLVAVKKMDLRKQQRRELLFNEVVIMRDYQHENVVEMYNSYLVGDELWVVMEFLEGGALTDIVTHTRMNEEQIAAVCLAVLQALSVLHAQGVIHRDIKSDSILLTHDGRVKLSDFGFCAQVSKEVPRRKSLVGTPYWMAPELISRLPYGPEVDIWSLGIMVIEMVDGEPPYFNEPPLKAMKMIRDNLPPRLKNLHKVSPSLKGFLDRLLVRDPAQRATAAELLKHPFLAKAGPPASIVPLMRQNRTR
Sequence of Serine/threonine-protein kinase MARK1 (Q9P0L2 whole entry): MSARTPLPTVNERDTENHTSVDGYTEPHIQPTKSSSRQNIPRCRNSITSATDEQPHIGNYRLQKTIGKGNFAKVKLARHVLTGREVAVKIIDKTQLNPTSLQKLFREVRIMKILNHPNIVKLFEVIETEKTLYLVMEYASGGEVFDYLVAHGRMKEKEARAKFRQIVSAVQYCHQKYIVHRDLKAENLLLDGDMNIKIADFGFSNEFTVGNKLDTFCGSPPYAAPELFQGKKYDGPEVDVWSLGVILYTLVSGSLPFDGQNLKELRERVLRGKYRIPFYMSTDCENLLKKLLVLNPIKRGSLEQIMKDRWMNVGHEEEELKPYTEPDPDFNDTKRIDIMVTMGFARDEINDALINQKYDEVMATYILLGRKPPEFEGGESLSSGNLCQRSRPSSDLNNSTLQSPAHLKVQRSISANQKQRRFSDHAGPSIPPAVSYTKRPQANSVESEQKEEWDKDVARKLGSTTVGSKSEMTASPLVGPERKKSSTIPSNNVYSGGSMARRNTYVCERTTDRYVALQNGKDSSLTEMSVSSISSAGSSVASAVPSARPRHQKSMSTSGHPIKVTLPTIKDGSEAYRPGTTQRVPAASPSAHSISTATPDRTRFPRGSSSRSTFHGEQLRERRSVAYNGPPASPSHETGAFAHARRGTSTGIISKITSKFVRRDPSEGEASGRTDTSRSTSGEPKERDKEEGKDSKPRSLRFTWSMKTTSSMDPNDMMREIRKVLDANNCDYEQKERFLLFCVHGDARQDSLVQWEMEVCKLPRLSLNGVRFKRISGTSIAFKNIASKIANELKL
Sequence of Mitogen-activated protein kinase 3 (Homo sapiens) (P27361 whole entry): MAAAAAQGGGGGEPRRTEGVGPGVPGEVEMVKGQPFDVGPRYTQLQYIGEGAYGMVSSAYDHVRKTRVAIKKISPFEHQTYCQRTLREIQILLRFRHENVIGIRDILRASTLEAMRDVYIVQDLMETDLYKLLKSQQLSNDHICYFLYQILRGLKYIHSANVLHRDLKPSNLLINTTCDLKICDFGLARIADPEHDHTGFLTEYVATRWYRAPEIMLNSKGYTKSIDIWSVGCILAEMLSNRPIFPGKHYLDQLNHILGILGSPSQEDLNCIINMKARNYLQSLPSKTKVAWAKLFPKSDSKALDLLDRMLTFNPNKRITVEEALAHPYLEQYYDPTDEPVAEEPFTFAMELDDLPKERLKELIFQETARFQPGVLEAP

- inhibition [1]: > 70%
- EC50 [2]: 4 nM
- clearance [3]: 52 mL/min/kg
- half-life [4]: 0.8 h
- Drug uptake(free) (Mus musculus [5]): 50.5 nM
- inhibition [6]: > 70%
- inhibition (Homo sapiens [7]): > 40%
- inhibition [9]: > 40%
- inhibition (Homo sapiens [11]): > 70%
- half-life [14]: 2.2 h
- efflux ratio [15]: 9.9
- Drug uptake(free) (Mus musculus [16]): 5.3 nM
- logD [17]: 2.52
- IC50 [18]: 115 nM
- inhibition [19]: > 40%
- Vd [20]: 2.8 L/kg
- bioavailability [21]: 20%
- hepatic extraction ratio [22]: 0.44
- IC50 [23]: 450 nM
- bioavailability [24]: 15%
- clearance [25]: 12 mL/min/kg
- IC50 [26]: 227 nM
- IC50 [27]: 170 nM
- inhibition (Homo sapiens [28]): > 70%
- Drug uptake(free) (Mus musculus [29]): 28.3 nM
- inhibition [31]: > 70%
Structure (SMILES): CN(C)C[C@@H](OC(=O)N1Cc2c(NC(=O)C(C)(C)C)n[nH]c2C1(C)C)c1ccccc1
- inhibition in vivo at 20 mg/kg (HCT-116 [8]): 52%
- inhibition in vivo at 3.75 mg/kg [10]: 41%
- inhibition in vivo at 15 mg/kg [12]: 68%
- inhibition in vivo at 12.5 mg/kg (HCT-116 [13]): 37%
- inhibition in vivo at 7.5 mg/kg [30]: 61%
